Consider two compounds from ChEMBL document CHEMBL1255259, “Phosphorothioate-modified oligodeoxynucleotides inhibit human cytomegalovirus replication by blocking virus entry” (Antimicrob Agents Chemother, 2008).

By IC50 is commonly meant the midpoint of a concentration-inhibition curve. As a reminder, the IC90 is the concentration needed for an effect of 90%. The term CC50 denotes the concentration giving 50% cytotoxicity.

Data set [1] relates to Human betaherpesvirus 5. The data set is described as follows: Antimicrobial activity against Human cytomegalovirus AD169 infected in 1 uM compound pretreated HELF assessed as inhibition of viral replication measured after 6 days post-infection. The format is functional, organism-based. The procedure, abridged: (§1)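 HELF pretreated with ODN 1 h before infection with HCMV AD169 (MOI 1); ODN kept in medium after 2 h adsorption at 37°C. At 6 days p.i., cells plus supernatants sonicated and titrated by plaque assay on HELF; plaques counted microscopically, expressed as PFU/ml (log10) or % of control. IC50/IC90 by linear regression; duplicate wells, three independent experiments, means ± SD.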

The test system of data set [2] is Human alphaherpesvirus 1. The data set can be described thus: Antimicrobial activity against Human herpesvirus 1 infected in compound pretreated HELF assessed as inhibition of viral replication at 0.1 uM. The format is functional, organism-based. In outline: (§2)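 HELF pretreated with ODN (0.1 or 1 μM) 1 h before infection with a clinical HSV-1 isolate at MOI 0.1; ODN kept in medium after 2 h adsorption. Harvest at 48 h p.i., sonication, plaque titration on Vero cells. Means ± SD of three independent experiments.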

Data set [3] can be described thus: Cytotoxicity against HELF assessed as cell viability by MTT assay after 6 days at <=10 uM. The format is cell-based. The conditions noted are these: human, 144 h. The procedure, abridged:
(§3)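 HELF exposed to rising ODN concentrations (up to 10 μM) for 6 days; viable cells measured by MTT. CC50 taken as concentration that cuts viability to 50%.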
(Formazan colour is commonly taken as a measure of viable cells.)

For data set [4], the system named is Human betaherpesvirus 5. The data set is described as follows: Antimicrobial activity against Human cytomegalovirus AD169 infected in HELF assessed as inhibition of viral replication at 0.1 uM measured after 6 days post-infection. The format is functional, organism-based.
Data set [5] relates to Human betaherpesvirus 5. The data set can be described thus: Antimicrobial activity against Human cytomegalovirus AD169 infected in compound pretreated HELF measured as immediate early 2 mRNA level by RT-PCR. It is filed as functional, organism-based.
A further data set relates to unidentified adenovirus. The data set can be described thus: Antimicrobial activity against unidentified adenovirus infected in compound pretreated HELF assessed as inhibition of viral replication. It is filed as functional, organism-based. In outline:
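HELF pretreated 1 h with ODN (0.1 or 1 μM), infected with an adenovirus clinical isolate (MOI 1); ODN kept after 2 h adsorption. Harvest at 4 days p.i., sonication, plaque titration on HELF. Means ± SD, three experiments.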

Data set [6] has as its system Human betaherpesvirus 5. The data set can be described thus: Antimicrobial activity against 0.1 uM compound pretreated Human cytomegalovirus AD169 infected in HELF assessed as reduction in viral titer at 4 degC. It is filed as functional, organism-based. In outline: (§4)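 HCMV AD169 (10^4 PFU) incubated with ODN at 0.1 μM at 4 or 37°C for various times; samples then diluted to bring ODN below an antivirally active level; residual infectivity titrated by plaque assay on HELF. Means ± SD of three independent experiments.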

Data set [7] relates to Human betaherpesvirus 5. The data set can be described thus: Antimicrobial activity against Human cytomegalovirus AD169 infected in compound pretreated HELF assessed as inhibition of viral replication measured after 6 days post-infection. The conditions noted are these: Human betaherpesvirus 5, AD169, HELF. The format is functional, organism-based. The procedure, abridged: as §1

Data set [8] concerns Human betaherpesvirus 5. The data set can be described thus: Antimicrobial activity against Human cytomegalovirus AD169 infected in 0.1 uM compound pretreated HELF assessed as inhibition of viral replication measured after 6 days post-infection. It is filed as functional, organism-based. The procedure, abridged: as §1
The test system of data set [9] is Vesicular stomatitis Indiana virus. The data set is described as follows: Antimicrobial activity against Vesicular stomatitis Indiana virus infected in compound pretreated HELF assessed as inhibition of viral replication. It is filed as functional, organism-based. The procedure, abridged: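 HELFs exposed to ODN (0.1 or 1 μM) for 1 h, then infected with VSV serotype Indiana at MOI 1 (2 h adsorption, 37°C). ODN kept in the medium until 48 h p.i. Cells and supernatants were pooled, sonicated and titrated by plaque assay on HELFs. Data are means ± standard deviations of three independent experiments, duplicate wells.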

For data set [10], the system named is Human betaherpesvirus 5. The data set can be described thus: Antimicrobial activity against Human cytomegalovirus AD169 infected in compound pretreated HELF measured as immediate early 1 mRNA level by RT-PCR. The format is functional, organism-based.
Data set [11] relates to Human betaherpesvirus 5. The data set is described as follows: Antimicrobial activity against Human cytomegalovirus AD169 infected in HELF assessed as inhibition of viral replication at 1 uM measured after 6 days post-infection. It is filed as functional, organism-based.
The nature of data set [12]: Cytotoxicity against HELF assessed as cell viability after 6 days by MTT assay. The conditions noted are these: human, HELF cells. The format is cell-based. In outline: as §3
Data set [13] deals with Human betaherpesvirus 5. The data set can be described thus: Antimicrobial activity against 0.1 uM compound pretreated Human cytomegalovirus AD169 infected in HELF assessed as reduction in viral titer 37 degC. The format is functional, organism-based. In outline: as §4
The subject of data set [14] is Human alphaherpesvirus 1. The data set can be described thus: Antimicrobial activity against Human herpesvirus 1 infected in compound pretreated HELF assessed as inhibition of viral replication at 1 uM. It is filed as functional, organism-based. In outline:
as §2

Data set [15] in a line: Antimicrobial activity against Murine cytomegalovirus (strain Smith) infected in compound pretreated mouse NIH 3T3 cells assessed as inhibition of viral replication. The format is functional, cell-based. The conditions noted are these: Murid betaherpesvirus 1, NIH3T3. The procedure, abridged:
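NIH 3T3 pretreated 1 h with ODN, infected with MCMV Smith (MOI 1); ODN kept after 2 h adsorption at 37°C. Harvest at 6 days p.i., sonication, plaque assay on NIH 3T3; IC50 from plaque reduction. Means ± SD, three experiments.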

Data set [16] deals with Human betaherpesvirus 5. The data set can be described thus: Antimicrobial activity against Human herpesvirus 5 strain AD169 infected in HELF assessed as pp65 nuclear localization at 0.1 uM after 2 hrs […]. It is filed as functional, organism-based.

Activity calls are given as the source filed them. The rule behind the calls is not given here.

`Cc1cn([C@H]2C[C@H](OP(O)(O)=S)[C@@H](COP(O)(=S)O[C@H]3C[C@H](n4cc(C)c(=O)[nH]c4=O)O[C@@H]3COP(O)(=S)O[C@H]3C[C@H](n4cc(C)c(=O)[nH]c4=O)O[C@@H]3COP(O)(=S)O[C@H]3C[C@H](n4cc(C)c(=O)[nH]c4=O)O[C@@H]3COP(O)(=S)O[C@H]3[C@@H](O)[C@H](n4cnc5c(=O)[nH]c(N)nc54)O[C@@H]3COP(O)(=S)O[C@H]3[C@@H](O)[C@H](n4ccc(N)nc4=O)O[C@@H]3COP(O)(=S)O[C@H]3C[C@H](n4cc(C)c(=O)[nH]c4=O)O[C@@H]3COP(O)(=S)O[C@H]3[C@@H](O)[C@H](n4cnc5c(=O)[nH]c(N)nc54)O[C@@H]3COP(O)(=S)O[C@H]3[C@@H](O)[C@H](n4cnc5c(=O)[nH]c(N)nc54)O[C@@H]3COP(O)(=S)O[C@H]3[C@@H](O)[C@H](n4ccc(N)nc4=O)O[C@@H]3COP(O)(=S)O[C@H]3C[C@H](n4cc(C)c(=O)[nH]c4=O)O[C@@H]3COP(O)(=S)O[C@H]3C[C@H](n4cc(C)c(=O)[nH]c4=O)O[C@@H]3COP(O)(=S)O[C@H]3C[C@H](n4cc(C)c(=O)[nH]c4=O)O[C@@H]3COP(O)(=S)O[C@H]3C[C@H](n4cc(C)c(=O)[nH]c4=O)O[C@@H]3COP(O)(=S)O[C@H]3C[C@H](n4cc(C)c(=O)[nH]c4=O)O[C@@H]3COP(O)(=S)O[C@H]3[C@@H](O)[C@H](n4cnc5c(=O)[nH]c(N)nc54)O[C@@H]3COP(O)(=S)O[C@H]3[C@@H](O)[C@H](n4ccc(N)nc4=O)O[C@@H]3COP(O)(=S)O[C@H]3C[C@H](n4cc(C)c(=O)[nH]c4=O)O[C@@H]3COP(O)(=S)O[C@H]3[C@@H](O)[C@H](n4cnc5c(=O)[nH]c(N)nc54)O[C@@H]3COP(O)(=S)O[C@H]3[C@@H](O)[C@H](n4ccc(N)nc4=O)O[C@@H]3COP(O)(=S)O[C@H]3C[C@H](n4cc(C)c(=O)[nH]c4=O)O[C@@H]3CO)O2)c(=O)[nH]c1=O` (some centres not stated): the inhibition result in the data set with Human betaherpesvirus 5 [1], in the data set with Human betaherpesvirus 5 [5], with Human betaherpesvirus 5 [8] and in the data set with Human betaherpesvirus 5 [10] was “Active” each time. In addition, the inhibition entry (with Human alphaherpesvirus 1 [2]; with Human betaherpesvirus 5 [4]; in the data set on unidentified adenovirus; with Human betaherpesvirus 5 [6]; in data set [9]; with Human betaherpesvirus 5 [11]) was “inactive” in each case. In addition, the inhibition result with Human betaherpesvirus 5 [13] and with Human alphaherpesvirus 1 [14] was “inactive” in each case. For the same compound, the Activity result in data set [3] is given as “Non-toxic”. In addition, the IC50 in the data set with Human betaherpesvirus 5 [7] came to 25 nM. The IC90 with Human betaherpesvirus 5 [7] worked out at 65 nM. The 50% cytotoxic concentration (CC50) at 144 h in data set [12] is greater than 10000 nM.
On to `Cc1cn([C@H]2C[C@H](OP(O)(O)=S)[C@@H](COP(O)(=S)O[C@H]3C[C@H](n4cc(C)c(=O)[nH]c4=O)O[C@@H]3COP(O)(=S)O[C@H]3[C@@H](O)[C@H](n4ccc(N)nc4=O)O[C@@H]3COP(O)(=S)O[C@H]3[C@@H](O)[C@H](n4cnc5c(=O)[nH]c(N)nc54)O[C@@H]3COP(O)(=S)O[C@H]3C[C@H](n4cc(C)c(=O)[nH]c4=O)O[C@@H]3COP(O)(=S)O[C@H]3[C@@H](O)[C@H](n4cnc5c(=O)[nH]c(N)nc54)O[C@@H]3COP(O)(=S)O[C@H]3C[C@H](n4cc(C)c(=O)[nH]c4=O)O[C@@H]3COP(O)(=S)O[C@H]3C[C@H](n4cc(C)c(=O)[nH]c4=O)O[C@@H]3COP(O)(=S)O[C@H]3C[C@H](n4cc(C)c(=O)[nH]c4=O)O[C@@H]3COP(O)(=S)O[C@H]3C[C@H](n4cc(C)c(=O)[nH]c4=O)O[C@@H]3COP(O)(=S)O[C@H]3[C@@H](O)[C@H](n4ccc(N)nc4=O)O[C@@H]3COP(O)(=S)O[C@H]3[C@@H](O)[C@H](n4cnc5c(=O)[nH]c(N)nc54)O[C@@H]3COP(O)(=S)O[C@H]3C[C@H](n4cc(C)c(=O)[nH]c4=O)O[C@@H]3COP(O)(=S)O[C@H]3[C@@H](O)[C@H](n4cnc5c(=O)[nH]c(N)nc54)O[C@@H]3COP(O)(=S)O[C@H]3C[C@H](n4cc(C)c(=O)[nH]c4=O)O[C@@H]3COP(O)(=S)O[C@H]3C[C@H](n4cc(C)c(=O)[nH]c4=O)O[C@@H]3COP(O)(=S)O[C@H]3C[C@H](n4cc(C)c(=O)[nH]c4=O)O[C@@H]3COP(O)(=S)O[C@H]3C[C@H](n4cc(C)c(=O)[nH]c4=O)O[C@@H]3COP(O)(=S)O[C@H]3[C@@H](O)[C@H](n4ccc(N)nc4=O)O[C@@H]3COP(O)(=S)O[C@H]3[C@@H](O)[C@H](n4cnc5c(=O)[nH]c(N)nc54)O[C@@H]3COP(O)(=S)O[C@H]3C[C@H](n4cc(C)c(=O)[nH]c4=O)O[C@@H]3COP(O)(=S)O[C@H]3[C@@H](O)[C@H](n4ccc(N)nc4=O)O[C@@H]3COP(O)(=S)O[C@H]3[C@@H](O)[C@H](n4cnc5c(=O)[nH]c(N)nc54)O[C@@H]3COP(O)(=S)O[C@H]3C[C@H](n4cc(C)c(=O)[nH]c4=O)O[C@@H]3CO)O2)c(=O)[nH]c1=O` (some centres not stated), for which the inhibition result in the data set on Human betaherpesvirus 5 [1], in the data set on Human betaherpesvirus 5 [8] and in the data set on Human betaherpesvirus 5 [16] was “Active” in each case. Moreover, the inhibition result (in the data set with Human alphaherpesvirus 1 [2]; with Human betaherpesvirus 5 [4]; with unidentified adenovirus; with Human betaherpesvirus 5 [6]; in data set [9]; in the data set on Human betaherpesvirus 5 [11]) was “inactive” throughout. The inhibition result in the data set with Human betaherpesvirus 5 [13] and in the data set on Human alphaherpesvirus 1 [14] was “inactive” each time. The values for the IC50 (in data set [15]; in the data set on Human betaherpesvirus 5 [7]) were 20 nM and 30 nM, respectively. Also, in [3], the Activity entry was “Non-toxic”. The IC90 with Human betaherpesvirus 5 [7] came out at 220 nM. Also, the CC50 at 144 h in data set [12] was greater than 10000 nM.
